# Source: PubChem (The Scripps Research Institute Molecular Screening Center)
# MBD2 DNA inh: MBD2-methylated oligo binding inhibition; 370,000 tested, 0.31% active; TR-FRET, MBD2 binding to methylated oligonucleotide; inhibition, % at 4.4 µM; in the data active = inhibition above about 13%
# LEDGF integ inh: blocks HIV-1 LEDGF/p75-dependent DNA integration | inhibition, % at 3.7 µM | 370,000 tested, 0.64% active | TR-FRET IN-LEDGF/p75 DNA integration, Eu/Cy5;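 active = inhibition above the screen-wide mean plus 3 SD, cut at about 13% in these data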;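 note: signal is the Cy5 over europium emission ratio at 671 and 618 nm; 0% = plate median of compound wells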
# SIAE inh: human SIAE inhibition, primary screen | 370,000 tested, 0.69% active | inhibition, % at 9.66 µM | AID 1053197 | SIAE FP-Rh probe binding, fluorescence polarization;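 active = inhibition above a cutoff: mean of compounds within the control limits plus 3 SD of those, cut at about 17% in these data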;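 note: 0% = plate median of compound wells and 100% = probe without SIAE protein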
# PRMT1 FP inh: inhibitors of human PRMT1 | Q99873 | recombinant PRMT1, activity-based probe fluorescence polarization | inhibition, % at 2.79 µM | 370,000 tested, 1.3% active | AID 652257;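 active = inhibition above about 21% made by adding two undisclosed values, limit read from the data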
# UHRF1 binding: human UHRF1 methylated DNA binding inhibitors; 370,000 tested, 0.75% active; Q96T88; UHRF1 binding to methylated oligo, TR-FRET; inhibition, % at 4.4 µM; in the data active = inhibition above about 21%;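 note: UHRF1 SRA domain binding a hemimethylated CpG hairpin DNA probe; 0% = median of test compound wells and 100% = reference inhibitor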
# Target sequence (Q96T88 whole entry, looked up, the tested form may be a part): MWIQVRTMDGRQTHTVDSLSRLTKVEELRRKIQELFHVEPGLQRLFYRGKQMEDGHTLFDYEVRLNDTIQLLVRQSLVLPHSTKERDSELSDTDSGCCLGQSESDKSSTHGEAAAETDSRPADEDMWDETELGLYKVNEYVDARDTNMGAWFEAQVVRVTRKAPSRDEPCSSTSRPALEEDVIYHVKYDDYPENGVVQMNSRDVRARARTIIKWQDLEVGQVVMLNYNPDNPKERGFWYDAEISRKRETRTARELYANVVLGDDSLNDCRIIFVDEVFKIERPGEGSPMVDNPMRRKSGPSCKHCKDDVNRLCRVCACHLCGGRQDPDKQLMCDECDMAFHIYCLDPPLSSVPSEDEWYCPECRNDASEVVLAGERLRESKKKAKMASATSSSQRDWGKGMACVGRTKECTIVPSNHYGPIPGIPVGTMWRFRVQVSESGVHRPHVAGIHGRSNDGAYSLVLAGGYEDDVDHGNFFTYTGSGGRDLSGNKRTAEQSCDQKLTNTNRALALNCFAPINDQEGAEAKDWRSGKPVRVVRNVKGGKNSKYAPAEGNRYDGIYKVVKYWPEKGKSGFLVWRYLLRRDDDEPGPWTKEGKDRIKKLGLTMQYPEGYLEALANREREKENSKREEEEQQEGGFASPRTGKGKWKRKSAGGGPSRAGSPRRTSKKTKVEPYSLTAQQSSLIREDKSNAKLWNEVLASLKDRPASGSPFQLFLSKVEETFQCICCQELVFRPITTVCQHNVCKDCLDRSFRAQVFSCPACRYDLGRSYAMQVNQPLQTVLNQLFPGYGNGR
# TDP2 inh: blocks human TDP2 phosphodiesterase activity | O95551 | recombinant TDP2, T5PNP hydrolysis, p-nitrophenol absorbance 415 nm | inhibition, % at 12.8 µM | 370,000 tested, 0.34% active | AID 720702;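 active = inhibition above the mean of all tested compounds plus 3 SD, set per campaign, cut at about 25% in these data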;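 note: 0% = DMSO with enzyme and 100% = buffer with substrate but no TDP2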
#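 Assay system: Recombinant human TDP2 | Quantity: 120 nM TDP2 per well | Incubation: 2 h at 37 °C | Signal: Epi absorbance | Evaluation: Percent inhibition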
# PRMT1 confirm: confirmation of human PRMT1 inhibitors; AID 687036; shares compounds with PRMT1 FP inh; 3,300 tested, 42% active; inhibition, % at 2.79 µM; recombinant His-PRMT1, activity-based probe fluorescence polarization;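 active = mean inhibition across replicates above the hit cutoff derived for the earlier primary screen, cut at about 22% in these data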
# * marks the source's active call; other numbers are inactive results; x = no result shown. Only some compounds are listed: those with a hit (about 3.3% of all), similar ones and a draw of the others.
SMILES,MBD2 DNA inh,LEDGF integ inh,SIAE inh,PRMT1 FP inh,UHRF1 binding,TDP2 inh,PRMT1 confirm
CS(=O)(=O)c1ccc(S(=O)CC(=O)OCc2ccccc2)c([N+](=O)[O-])c1 (stereo not drawn),-3.0,8.6,5.2,65.7*,-6.1,-9.6,33.5*
CCC(C)CNC(=O)c1cn(C(C)c2ccccc2)nn1 (stereo not drawn),1.7,-0.5,4.5,-0.2,3.4,9.6,x
Cn1c(COc2ccc(Br)cc2)nnc1SC1CCc2ccccc2C1=O (stereo not drawn),5.5,1.4,1.8,53.2*,0.1,2.9,8.6
Cn1c(=O)[nH]c(=O)c2c1nc(SCCN1CCCCC1)n2CCCc1ccccc1,-2.5,-1.9,-0.3,57.2*,-1.5,7.5,45.5*
O=C1C[C@H](C(=O)Nc2ccc(Cl)cc2)[C@@H](c2ccccc2)O1,0.8,1.5,-0.4,0.2,2.6,0.7,x
CC(=O)N1CCN(c2cc(-c3ccco3)nc3cc(-c4ccccc4)nn23)CC1,3.1,-0.9,-8.8,51.3*,-4.2,4.5,7.5
COc1ccc(CCN2C(=O)CC(NCCc3ccc(S(N)(=O)=O)cc3)C2=O)cc1OC (stereo not drawn),-4.0,0.1,7.4,41.5*,-0.6,-3.5,1.4
CC(C)(NC(=O)c1ccccc1)c1nc2ccccc2s1,6.2,1.2,1.1,58.9*,15.5,-12.1,81.5*
CCCC[C@H](C(=O)N(CC)c1ccccc1)[C@@H](O)c1ccc(C(C)=O)cc1,-2.1,-5.0,0.9,1.3,1.6,0.5,x
CN(Cc1ccccc1)C(=O)OCc1cn(Cc2ccc(F)cc2F)nn1,-4.8,0.0,7.9,-0.8,0.9,-6.8,x
O=C(CCSc1ccc(Cl)cc1)c1ccco1,-2.3,4.7,-3.1,40.7*,4.3,-12.4,66.3*
COC(=O)[C@@]12CCCCC3=C1N(CCC3)C(=O)[C@H]2CC(=O)N1CCCC1,2.9,0.7,9.7,1.9,0.8,-7.5,x
Cc1ccnc(N/N=C/c2ccco2)n1,-2.5,-1.3,2.6,-1.2,-3.2,7.2,x
COc1ccc(NC(=O)/C=C/c2ccc(C)o2)cc1S(=O)(=O)N1CCOCC1,7.7,-1.2,-10.2,45.0*,6.6,-3.5,29.7*
S=C(NCc1ccncc1)Nc1cccc(Cl)c1,0.8,-2.9,9.9,0.8,0.7,-3.1,x
N#Cc1c(N)sc(=S)c2c1CCCC2,-6.8,4.5,-0.3,27.9*,-4.4,5.9,9.1
Cc1ccc(NC(=O)c2sc3nc(N4CCOCC4)c4c(c3c2N)CCCC4)cc1,-2.3,-0.1,1.2,26.5*,-3.3,0.2,19.8
O=C(CCCCn1cnc2c(=S)nc[nH]c21)Nc1ccc(C(=O)O)cc1,2.4,-5.9,0.8,30.3*,2.9,9.6,10.3
COC(=O)c1cc(-c2cc3ccccc3o2)c(=O)n2c1CCC2,-0.8,3.1,4.1,-7.0,2.0,-1.5,x
CC(C)C1CC(N(C)C)=CC(=S)N1 (stereo not drawn),-1.1,0.9,4.8,35.2*,-5.8,5.5,1.1
CSc1ccc(C2C(C#N)=C(N)Oc3c2ccc(=O)c2c(C)oc(C)c32)cc1 (stereo not drawn),-1.6,-2.3,5.9,7.0,-3.5,-3.1,x
Cn1c(SCC(=O)c2ccccc2)nnc1C1COc2ccccc2O1 (stereo not drawn),2.1,-7.8,0.0,5.6,4.8,-3.5,x
CCCNC(=O)C(Cc1ccc(C(F)(F)F)cc1)NC(=O)c1ccc(C#N)cc1 (stereo not drawn),1.9,-2.1,-2.0,-0.6,9.9,2.7,x
OC[C@@H]1CC[C@@H]2O[C@H](CCc3ccc(-c4ccc(F)cc4)cc3)[C@H](n3cc(C4CC4)nn3)C[C@@H]2O1,1.6,-1.3,5.2,-1.4,6.2,-0.5,x
COC(=O)c1cc2c(c3c4ccccc4n(S(=O)(=O)c4cccc(C)c4)c13)C(=O)N(C)C2,-7.7,0.4,-0.7,1.3,-2.7,-2.4,x
CCc1ccccc1N1CSC2=C(C#N)C(c3cc(OC)c(OC)cc3OC)CC(=O)N2C1 (stereo not drawn),-0.2,4.7,9.7,62.1*,-4.9,15.3,79.4*
O=C(CSc1nc2ccccc2n1Cc1ccccc1)NN=C/C=C/c1ccccc1,-2.4,3.1,-13.7,-9.1,-2.7,-12.5,x
COc1ccc2c(c1)-c1nc(N)sc1CC2,-6.9,-3.8,2.6,6.2,-3.7,-4.5,x
